Laboratory results reported in ChEMBL document CHEMBL3585329, “Cafestol-Type Diterpenoids from the Twigs of Tricalysia fruticosa with Potential Anti-inflammatory Activity” (J Nat Prod, 2015).
Active and inactive are the calls of the source. The rule behind the calls is not given here.

Assays:
[1] = Cytotoxicity against mouse RAW264.7 cells assessed as cell survival up to 100 uM; assay type: cell-based; conditions: read-out: Survival
Outline: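 RAW 264.7 macrophages were grown with 3.0 mM glutamine, penicillin and streptomycin (100 U/mL each), and 10% heat-inactivated FBS at 37 °C in humidified 5% CO2. Cell survival was examined after exposure to each isolate at concentrations up to 100 μM.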

[2] = test system: RAW264.7; assay: Inhibition of LPS-induced NO release in mouse RAW264.7 cells after 24 hrs by Griess reaction; assay type: functional, cell-based; conditions: RAW264.7, 24 h
Outline: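 RAW 264.7 cells (10% heat-inactivated FBS, 3.0 mM glutamine, 37 °C, 5% CO2) seeded at 2 × 10^4 cells/mL. DMSO-solubilized compounds added 1 h before LPS. Supernatant nitrite measured by Griess reagent (0.1% naphthylethylene diamine, 1.0% sulfanilamide in 2.5% phosphoric acid), 10 min at room temperature, A550. NO quantified against a sodium nitrite standard curve. Positive control: N-monomethyl-L-arginine.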

[3] = test system: RAW264.7; assay: Suppression of LPS-induced iNOS protein expression in mouse RAW264.7 cells by Western blotting analysis; assay type: functional, cell-based
Outline: (§1)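 Macrophages seeded at 1 × 10^6 cells/well, pretreated 1 h with 2.5, 5.0 or 10.0 μM test agent (DMSO), then stimulated with LPS 1 μg/mL. Dexamethasone 1.0 μM served as positive control. Lysis in ice-cold RIPA with 0.1% PMSF, 12000g for 20 min. SDS-PAGE, PVDF transfer, 5% skim-milk block, primary antibody overnight at 4 °C, HRP secondary (1:12 000) 1.5 h at RT, ECL detection. Means ± SD.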

[4] = test system: RAW264.7; assay: Suppression of LPS-induced IL6 protein expression in mouse RAW264.7 cells by ELISA; assay type: functional, cell-based
Outline: (§2)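 RAW 264.7 cells seeded at 4 × 10^5 cells/well and exposed to LPS with or without 2.5, 5.0 or 10.0 μM test agent (DMSO stock diluted in DMEM, added 1 h before LPS) for 18 h. Cytokine in cell-free supernatant measured by mouse ELISA kit per manufacturer's protocol. Means ± SD.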

[5] = test system: RAW264.7; assay: Suppression of LPS-induced TNFalpha protein expression in mouse RAW264.7 cells by ELISA; assay type: functional, cell-based; outline: as §2
[6] = target: Transcription factor p65 (Mus musculus) (UniProt Q04207); assay: Inhibition of NFkappaBp65 activation in LPS-induced mouse RAW264.7 cells at 2.5 to 10 uM by Western blotting analysis; assay type: cell-based; outline: as §1
[7] = test system: RAW264.7; assay: Inhibition of LPS-stimulated ERK phosphorylation in mouse RAW264.7 cells by Western blotting analysis; assay type: cell-based; outline: as §1
[8] = test system: RAW264.7; assay: Inhibition of LPS-stimulated JNK phosphorylation in mouse RAW264.7 cells by Western blotting analysis; assay type: cell-based; outline: as §1
[9] = target: MAP kinase p38 (Mus musculus) (UniProt P47811+O08911+Q9WUI1+Q9Z1B7); assay: Inhibition of LPS-stimulated p38 phosphorylation in mouse RAW264.7 cells by Western blotting analysis; assay type: cell-based; outline: as §1
[10] = target: NF-kappa-B inhibitor alpha (Mus musculus) (UniProt Q9Z1E3); assay: Inhibition of IkappaB alpha phosphorylation in LPS-induced mouse RAW264.7 cells by Western blotting analysis
Sequence of NF-kappa-B inhibitor alpha (Mus musculus) (Q9Z1E3 whole entry, looked up): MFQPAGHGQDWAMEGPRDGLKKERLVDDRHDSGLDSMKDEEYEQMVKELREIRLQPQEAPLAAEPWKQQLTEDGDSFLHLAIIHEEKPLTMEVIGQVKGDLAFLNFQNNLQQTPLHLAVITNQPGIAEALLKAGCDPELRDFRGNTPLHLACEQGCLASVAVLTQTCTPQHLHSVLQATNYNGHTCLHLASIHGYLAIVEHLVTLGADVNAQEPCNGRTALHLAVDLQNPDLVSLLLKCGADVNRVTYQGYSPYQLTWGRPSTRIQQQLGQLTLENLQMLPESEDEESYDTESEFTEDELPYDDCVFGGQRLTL

Sequence of Transcription factor p65 (Mus musculus) (Q04207 whole entry): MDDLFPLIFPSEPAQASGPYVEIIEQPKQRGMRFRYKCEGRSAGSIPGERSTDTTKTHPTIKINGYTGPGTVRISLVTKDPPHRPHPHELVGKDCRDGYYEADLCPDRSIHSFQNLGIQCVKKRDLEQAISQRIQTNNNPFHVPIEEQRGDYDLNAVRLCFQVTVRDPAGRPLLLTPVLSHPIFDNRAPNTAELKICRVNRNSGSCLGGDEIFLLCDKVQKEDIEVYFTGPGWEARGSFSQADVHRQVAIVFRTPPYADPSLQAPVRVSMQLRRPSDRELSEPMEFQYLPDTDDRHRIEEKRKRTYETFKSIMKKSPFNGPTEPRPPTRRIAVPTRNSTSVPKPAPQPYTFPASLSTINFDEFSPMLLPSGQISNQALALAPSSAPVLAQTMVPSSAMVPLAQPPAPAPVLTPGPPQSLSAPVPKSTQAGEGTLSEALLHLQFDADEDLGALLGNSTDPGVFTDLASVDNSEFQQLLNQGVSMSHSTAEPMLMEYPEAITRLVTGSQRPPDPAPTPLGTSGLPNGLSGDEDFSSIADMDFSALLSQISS

## C[C@@]12CC=C3OC(=O)C=C3[C@H]1CC[C@@]13C[C@@H](CC[C@H]12)[C@@](O)(CO)C3
[1]
  viability: > 90%
[2]
  IC50: > 100 µM

## C[C@@]12C=CC(=O)C[C@H]1CC[C@]13C[C@](O)(CO)[C@@](O)(CC[C@H]12)C3
[1]
  viability: > 90%
[2]
  IC50: 27.1 µM

## C[C@@]12[C@H](O)C=C3OC(=O)C=C3[C@H]1CC[C@@]13C[C@@H](CC[C@H]12)[C@@](O)(CO)C3
[1]
  viability: > 90%
[2]
  IC50: > 100 µM

## C[C@@]12CC(=O)c3occc3[C@H]1CC[C@]13C[C@](O)(CO)[C@@](O)(CC[C@H]12)C3
[1]
  viability: > 90%
[2]
  IC50: > 100 µM

## C[C@@]12CC[C@@]3(O)OC(=O)C=C3[C@H]1CC[C@@]13C[C@H](CC[C@@H]21)[C@@](O)(CO)[C@@H]3O
[1]
  viability: > 90%
[2]
  IC50: > 100 µM

## CO[C@@H]1C[C@@]2(CC[C@@]3(C)[C@@H]4CC[C@@H]5C[C@@]4(CC[C@H]23)C[C@]5(O)CO)C(=O)O1
[1]
  viability: > 90%
[2]
  IC50: > 100 µM

## C[C@@]12CC=C3OC(=O)C=C3[C@H]1CC[C@@]13C[C@@H](CC[C@@H]21)[C@@](O)(CO)[C@@H]3O
[1]
  viability: > 90%
[2]
  IC50: > 100 µM

## C[C@@]12CC[C@@]3(O)OC(=O)C=C3[C@H]1CC[C@]13C[C@](O)(CO)[C@@](O)(CC[C@H]12)C3
[1]
  viability: > 90%
[2]
  IC50: > 100 µM

## C[C@@]12CC[C@H]3OC(=O)C=C3[C@H]1CC[C@@]13C[C@@H](CC[C@H]12)[C@@](O)(CO)C3
[1]
  viability: > 90%
[2]
  IC50: > 100 µM

## C[C@@]12CC[C@@]3(O)OC(=O)C=C3[C@H]1CC[C@@]13C[C@H](CC[C@H]12)[C@@](O)(CO)C3
[1]
  viability: > 90%
[2]
  IC50: > 100 µM

## CCOC(=O)/C=C1\C(=O)C=C[C@]2(C)[C@@H]1CC[C@]13C[C@](O)(CO)[C@@](O)(CC[C@H]12)C3
[1]
  viability: > 90%
[2]
  IC50: 6.6 µM
[3]
  inhibition: Dose-dependent effect
[4]
  inhibition: Dose-dependent effect
[5]
  inhibition: Dose-dependent effect
[6]
  inhibition: Active
[7]
  inhibition: Active
[8]
  inhibition: Active
[9]
  inhibition: Active
[10]
  inhibition: Active

## CC(=O)OC[C@]1(O)[C@@H]2CC[C@H]3[C@]4(C)CC[C@@]5(O)OC(=O)C=C5[C@H]4CC[C@]3(C2)[C@H]1O
[1]
  viability: > 90%
[2]
  IC50: > 100 µM

## C[C@@]12CC[C@H]3OC(=O)C=C3[C@H]1CC[C@@]13C[C@H](CC[C@]12O)[C@@](O)(CO)C3
[1]
  viability: > 90%
[2]
  IC50: > 100 µM

## CNC(=N)NCCC[C@H](N)C(=O)O [TILARGININE]
[2]
  IC50: 40.5 µM
